Active and inactive are the calls of the source. No cut-off for these calls is given here.
Columns and labels:
[1] = test system: SK-OV-3; assay: Cytotoxicity against human SKOV3 cells assessed as cell growth inhibition after 24 hrs by MTT assay; format: functional, cell-based; conditions: SK-OV-3, 24 h
Method in brief: (§1)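 Cell lines grown to log phase in RPMI-1640 with 10% FBS, penicillin and streptomycin. About 10^5 cells/mL were plated and pre-incubated 24 h at 37 °C in 5% CO2. Compounds were given in DMSO, final ≤2% (v/v). MTT read-out was OD at 490 nm. Triplicate wells per concentration, each assay run ≥3 times. IC50 is 50% OD reduction versus untreated cells, calculated by the Logit method. Cisplatin was the reference.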

[2] = Cytotoxicity against human BGC cells assessed as cell growth inhibition after 24 hrs by MTT assay; format: functional, cell-based; method in brief: as §1
[3] = test system: Lewis lung carcinoma cell line; assay: Cytotoxicity against mouse LLC cells assessed as cell growth inhibition after 24 hrs by MTT assay; format: functional, cell-based; method in brief: as §1
[4] = test system: A-375; assay: Cytotoxicity against human A375 cells assessed as cell growth inhibition after 24 hrs by MTT assay; format: functional, cell-based; conditions: A-375, 24 h; method in brief: as §1
[5] = test system: HepG2; assay: Cytotoxicity against human HepG2 cells assessed as cell growth inhibition after 24 hrs by MTT assay; format: functional, cell-based; conditions: HepG2, 24 h; method in brief: as §1
[6] = test system: MCF7; assay: Cytotoxicity against human MCF7 cells assessed as cell growth inhibition after 24 hrs by MTT assay; format: functional, cell-based; conditions: MCF7, 24 h; method in brief: as §1
[7] = test system: ECa-109 cell line; assay: Cytotoxicity against human ECA109 cells assessed as cell growth inhibition after 24 hrs by MTT assay; format: functional, cell-based; conditions: ECa-109, 24 h; method in brief: as §1
[8] = test system: HT-29; assay: Cytotoxicity against human HT-29 cells assessed as cell growth inhibition after 24 hrs by MTT assay; format: functional, cell-based; conditions: HT-29, 24 h; method in brief: as §1
[9] = test system: 769-P; assay: Cytotoxicity against human 769-P cells assessed as cell growth inhibition after 24 hrs by MTT assay; format: functional, cell-based; method in brief: as §1
[10] = test system: Sarcoma-180; assay: Antitumor activity against mouse Sarcoma 180 cells implanted in mouse assessed as tumor growth inhibition at 10 mg/kg, ip administered once per day for 7 consecutive days starting from 24 hrs post tumor inoculation and measured on day 21 post tumor inoculation relative to control; format: functional; conditions: Sarcoma-180, ip, read-out: TGI
Method in brief: (§2)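 Tumor cells were harvested from 7-day donor tumors, and 2×10^6 viable cells/mouse were injected s.c. in the armpit. Groups of 10 female mice received i.p. compound daily for 7 days, starting 24 h after inoculation. Controls were vehicle (negative) and CTX 30 mg/kg (positive). Body weight was recorded every 3 days. On day 21 tumors were excised and weighed, and inhibition was calculated as (C−T)/C×100 from mean tumor weights.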

[11] = test system: Lewis lung carcinoma cell line; assay: Antitumor activity against mouse LLC cells implanted in mouse assessed as tumor growth inhibition at 10 mg/kg, ip administered once per day for 7 consecutive days starting from 24 hrs post tumor inoculation and measured on day 21 post tumor inoculation relative to control; format: functional; conditions: read-out: TGI; method in brief: as §2
[12] = test system: Mus musculus; assay: Cardiotoxicity in Kunming mouse at 5 to 500 mg/kg, ip after 14 days by macroscopic method; format: toxicity, organism-based; conditions: in vivo, 336 h
[13] = Acute toxicity in ip dosed Kunming mouse observed continuously for first 2 hrs, intermittently for next 24 hrs and occasionally thereafter for 14 days; format: organism-based; conditions: in vivo
Method in brief: (§3)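 SPF KM mice, 6-8 weeks, 19-22 g, fasted overnight with water available. Single i.p. dose, 5.0 to 500 mg kg-1 in 0.5% CMC-Na, 10 mice per group (5 male, 5 female). Observed for behaviour, neurotoxic signs and deaths, then killed on day 14 and heart, liver and kidneys inspected macroscopically. LD50 derived graphically.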

[14] = test system: Mus musculus; assay: Neurotoxicity in Kunming mouse assessed as twitch at 5 to 500 mg/kg, ip observed continuously for first 2 hrs, intermittently for next 24 hrs and occasionally thereafter for 14 days; format: toxicity, organism-based; conditions: in vivo; method in brief: as §3
[15] = test system: Mus musculus; assay: Acute toxicity in ip dosed Kunming mouse assessed as death at higher dose up to 4 to 8 hrs; format: organism-based; conditions: in vivo; method in brief: as §3
[16] = test system: Mus musculus; assay: Nephrotoxicity in Kunming mouse at 5 to 500 mg/kg, ip after 14 days by macroscopic method; format: toxicity, organism-based; conditions: in vivo, 336 h
[17] = test system: Mus musculus; assay: Neurotoxicity in Kunming mouse assessed as tremble at 5 to 500 mg/kg, ip observed continuously for first 2 hrs, intermittently for next 24 hrs and occasionally thereafter for 14 days; format: toxicity, organism-based; conditions: in vivo; method in brief: as §3
[18] = test system: Mus musculus; assay: Neurotoxicity in Kunming mouse assessed as supination at 5 to 500 mg/kg, ip observed continuously for first 2 hrs, intermittently for next 24 hrs and occasionally thereafter for 14 days; format: toxicity, organism-based; conditions: in vivo; method in brief: as §3
[19] = test system: Mus musculus; assay: Neurotoxicity in Kunming mouse assessed as jumping behavior at 5 to 500 mg/kg, ip observed continuously for first 2 hrs, intermittently for next 24 hrs and occasionally thereafter for 14 days; format: toxicity, organism-based; conditions: in vivo; method in brief: as §3
[20] = test system: Mus musculus; assay: Hepatotoxicity in Kunming mouse at 5 to 500 mg/kg, ip after 14 days by macroscopic method; format: toxicity, organism-based; conditions: in vivo, 336 h
[21] = test system: Chorioallantoic membrane; assay: In vivo antiangiogenic activity in chicken embryo chorioallantoic membrane at 50 uM/disc after 48 hrs by microscopic method; format: functional, organism-based; conditions: Gallus gallus

| Structure (SMILES) | IC50 [1] [µM] | IC50 [2] [µM] | IC50 [3] [µM] | IC50 [4] [µM] | IC50 [5] [µM] | IC50 [6] [µM] | IC50 [7] [µM] | IC50 [8] [µM] | IC50 [9] [µM] | also measured |
| --- | --- | --- | --- | --- | --- | --- | --- | --- | --- | --- |
| CCn1c2cc(OCCCCCCn3c4ccccc4c4ccnc(C)c43)ccc2c2ccnc(C)c21 | 11.2 | 44.7 | 51.1 | 74.6 | 74.6 | 75.2 | 61.4 | 36.2 | 75.2 |  |
| Cc1nccc2c3ccc(OCCCCn4c5ccccc5c5ccnc(C(C)C)c54)cc3n(CCCc3ccccc3)c12 | 28.1 | 37.8 | 10.8 | 23.8 | 46.2 | 14.4 | 16.2 | 12.1 | 18.5 |  |
| Cc1nccc2c3ccccc3n(CCCCCCOc3ccc4c5ccnc(C)c5n(CCCc5ccccc5)c4c3)c12 | 19.4 | 12.5 | 14.1 | 15.8 | 14.1 | 11.7 | 15.1 | 28.1 | 16.1 |  |
| CCn1c2cc(OCCCCCn3c4ccccc4c4ccnc(C)c43)ccc2c2ccnc(C)c21 | 30.8 | 35.4 | > 100 | 31.5 | 112 | 56.3 | 46.6 | 14.9 | 70.6 |  |
| CCCCn1c2cc(OCCCCn3c4ccccc4c4ccnc(C)c43)ccc2c2ccnc(C)c21.Cl | 21.7 | 33.6 | 13.3 | 14.1 | 15.7 | 11.2 | 12.2 | 16.4 | 15.3 | inhibition in vivo at 10 mg/kg [10]: 53.3%; inhibition in vivo at 10 mg/kg [11]: 27.2%; Activity [12]: Non-Toxic; LD50 at 14 days [13]: 50 mg/kg; Activity [14]: Non-Toxic; Activity [15]: Toxic; Activity [16]: Non-Toxic; Activity [17]: Non-Toxic; Activity [18]: Non-Toxic; Activity [19]: Non-Toxic; Activity [20]: Non-Toxic |
| COc1ccc(-c2nccc3c4ccccc4n(CCCCOc4ccc5c6ccnc(C)c6n(CCCc6ccccc6)c5c4)c23)cc1OC | 8.8 | 9.7 | 6.2 | 6.7 | 2.4 | 7.2 | 9.3 | 22.7 | 8.2 |  |
| CCn1c2cc(OCCCCCCn3c4ccccc4c4ccncc43)ccc2c2ccnc(C)c21 | > 100 | 40.7 | 21.8 | 34.7 | > 100 | 19 | 17.4 | 60.3 | > 100 |  |
| COc1ccc(/C=C\c2cc(OC)c(OC)c(OC)c2)cc1OP(=O)(O)O |  |  |  |  |  |  |  |  |  | Activity [21]: Active |
| COc1cc(-c2nccc3c4ccccc4n(CCCCOc4ccc5c6ccnc(C)c6n(CCCc6ccccc6)c5c4)c23)cc(OC)c1OC | 10.3 | 18.2 | 8.7 | 7.1 | 24.9 | 11.7 | 9.7 | 3.9 | 14.1 |  |
| Cc1nccc2c3ccc(OCCCCn4c5ccccc5c5ccnc(-c6ccccc6Cl)c54)cc3n(CCCc3ccccc3)c12 | 22.9 | 12.4 | 10.1 | 3.9 | 14.4 | 5.9 | 18.4 | 20.2 | 21.9 |  |

Reference: ChEMBL document CHEMBL4145545, “Synthesis and structure-activity relationships of asymmetric dimeric β-carboline derivatives as potential antitumor agents” (Eur J Med Chem, 2018)
